In ChEMBL document CHEMBL1140445, “Design, synthesis, and preliminary pharmacological evaluation of a set of small molecules that directly activate gi proteins” (J Med Chem, 2005):
pEC50: −log10 of the molar value.

Key:
Assay type in all cases: functional
[1] = biological target: T1, Guanine nucleotide-binding protein G(i) subunit alpha-1 (Homo sapiens, UniProt P63096); assay: Concentration required to stimulate binding of [35S]GTP-gamma-S, with G alpha i1
Summary of the method: (§1)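 His-tagged recombinant Gαi subunits were expressed in E. coli BL21/DE3 and purified by IMAC. 3 pmol of subunit, native or in lipid vesicles, was incubated 30 min at 30 °C with 0.1 μM [35S]GTPγS in 50 mM Hepes-NaOH, 1 mM EDTA, 1 mM DTT and 100 μM MgSO4. The reaction was stopped with ice-cold buffer and filtered on cellulose nitrate. EC50 came from 1×10^-7 to 1×10^-4 M (eight concentrations).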

[2] = biological target: T2, Guanine nucleotide-binding protein G(i) subunit alpha-3 (Homo sapiens, UniProt P08754); assay: Concentration required to stimulate binding of [35S]GTP-gamma-S, with G alpha i3; summary of the method: as §1
[3] = biological target: T3, Guanine nucleotide-binding protein G(o) subunit alpha (Homo sapiens, UniProt P09471); assay: Concentration required to stimulate binding of [35S]GTP-gamma-S, with G alpha o1
Summary of the method: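 Gαo: His-tagged recombinant subunit from E. coli BL21/DE3, IMAC-purified. 3 pmol, native or vesicle-reconstituted, incubated 30 min at 20 °C with 0.1 μM [35S]GTPγS in Hepes-NaOH/EDTA/DTT/100 μM MgSO4 mix. The reaction was stopped with ice-cold Tris/MgCl2/NaCl buffer, filtered on cellulose nitrate and washed. EC50 was derived from eight concentrations spanning 1×10^-7 to 1×10^-4 M.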
Target sequence in this assay (P09471 whole entry): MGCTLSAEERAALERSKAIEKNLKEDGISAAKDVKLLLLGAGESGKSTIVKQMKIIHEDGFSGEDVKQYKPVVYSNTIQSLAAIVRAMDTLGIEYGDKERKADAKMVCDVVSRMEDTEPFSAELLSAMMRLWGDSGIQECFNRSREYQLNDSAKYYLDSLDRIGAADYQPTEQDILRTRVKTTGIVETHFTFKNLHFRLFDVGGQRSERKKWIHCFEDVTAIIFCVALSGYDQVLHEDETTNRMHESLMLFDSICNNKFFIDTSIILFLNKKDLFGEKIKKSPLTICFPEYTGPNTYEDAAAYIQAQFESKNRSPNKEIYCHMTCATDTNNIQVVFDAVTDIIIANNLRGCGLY

[4] = biological target: T1, Guanine nucleotide-binding protein G(i) subunit alpha-1; assay: Percent stimulation of [35S]GTP-gamma-S, binding to G alpha i1 at 5E-5 M of basal for 30 minutes
Summary of the method: (§2)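 Recombinant His-tagged Gαi subunit (3 pmol, native or in lipid vesicles) was incubated with compound at 5×10^-5 M and 0.1 μM [35S]GTPγS, 30 min at 30 °C, in 50 mM Hepes-NaOH, 1 mM EDTA, 1 mM DTT, 100 μM MgSO4. Filter-bound GTPγS after ice-cold stop and cellulose-nitrate filtration is expressed as percent of basal.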

[5] = biological target: T2, Guanine nucleotide-binding protein G(i) subunit alpha-3; assay: Percent stimulation of [35S]GTP-gamma-S, binding to G alpha i3 at 5E-5 M of basal for 30 minutes; summary of the method: as §2
[6] = biological target: T3, Guanine nucleotide-binding protein G(o) subunit alpha; assay: Percent stimulation of [35S]GTP-gamma-S, binding to G alpha o1 at 5E-5 M of basal for 30 minutes
Summary of the method: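 With Gαo (3 pmol recombinant His-tagged subunit, native or vesicle-reconstituted), binding of 0.1 μM [35S]GTPγS was measured during 30 min at 20 °C with compound at 5×10^-5 M, in Hepes-NaOH buffer with EDTA, DTT and 100 μM MgSO4. Samples were filtered on cellulose nitrate, and the value is percent of basal binding.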
Target sequence in this assay (P09471 2-354 limits assumed): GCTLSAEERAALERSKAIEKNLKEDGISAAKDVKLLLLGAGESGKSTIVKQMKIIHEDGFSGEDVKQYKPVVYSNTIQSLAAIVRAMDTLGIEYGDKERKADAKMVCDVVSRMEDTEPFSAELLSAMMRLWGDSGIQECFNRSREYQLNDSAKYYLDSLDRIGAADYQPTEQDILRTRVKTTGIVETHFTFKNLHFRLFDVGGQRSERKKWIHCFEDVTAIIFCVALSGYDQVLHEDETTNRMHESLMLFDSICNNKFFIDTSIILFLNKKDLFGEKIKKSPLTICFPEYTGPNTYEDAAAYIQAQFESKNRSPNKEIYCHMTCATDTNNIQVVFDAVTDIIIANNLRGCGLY

[7] = biological target: T2, Guanine nucleotide-binding protein G(i) subunit alpha-3; assay: Percent stimulation of [35S]GTP-gamma-S, binding to G alpha i3 at 3E-5 M of basal for 30 minutes

T1 sequence (P63096 whole entry): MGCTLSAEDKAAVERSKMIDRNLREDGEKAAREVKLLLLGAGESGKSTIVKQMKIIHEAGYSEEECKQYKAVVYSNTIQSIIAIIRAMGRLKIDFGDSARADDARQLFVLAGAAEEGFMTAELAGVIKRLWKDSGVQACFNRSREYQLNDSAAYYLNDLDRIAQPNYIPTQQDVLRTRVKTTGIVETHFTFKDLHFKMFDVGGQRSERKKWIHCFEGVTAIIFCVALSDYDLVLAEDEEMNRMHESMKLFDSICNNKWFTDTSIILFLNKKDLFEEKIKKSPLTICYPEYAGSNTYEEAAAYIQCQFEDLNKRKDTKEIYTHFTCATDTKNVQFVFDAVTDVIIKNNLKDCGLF
T2 sequence (P08754 whole entry): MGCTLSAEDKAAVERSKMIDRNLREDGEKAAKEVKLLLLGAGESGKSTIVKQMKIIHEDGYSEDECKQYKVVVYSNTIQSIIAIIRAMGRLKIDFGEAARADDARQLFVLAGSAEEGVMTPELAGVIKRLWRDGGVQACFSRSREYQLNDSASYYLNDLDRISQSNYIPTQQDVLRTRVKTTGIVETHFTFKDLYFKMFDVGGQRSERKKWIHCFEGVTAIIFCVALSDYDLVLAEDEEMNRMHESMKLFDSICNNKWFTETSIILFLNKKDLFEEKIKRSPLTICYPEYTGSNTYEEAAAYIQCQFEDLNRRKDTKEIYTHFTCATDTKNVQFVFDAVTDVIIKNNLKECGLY

Row | SMILES | pEC50 [1] | pEC50 [2] | pEC50 [3] | Stimulation [4] | Stimulation [5] | Stimulation [6] | Stimulation [7]
1 | CCCCCCCCCCCCCCCNC(=O)C1CCN(CCNC=O)CC1 | 5.07 | 5.03 | 5.26 | 3290% | 3240% | 3600% | 
2 | CCCCCCCCCCCCCN1CCC(C2CCN(C)CC2)CC1 | 4.73 | 4.72 | 4.71 | 704% | 435% | 420% | 
3 | COc1ccccc1CN1CCC(C2CCNCC2)CC1 |  | 4.41 |  | 60% | 391% | 129% | 
4 | CCCCCCCCCCCCCCCN1CCC(C2CCN(C)CC2)CC1 |  |  |  | 97% | 80% | 93% | 
5 | CCCCCCCCCCCCCCCCCN1CCC(C2CCNCC2)CC1 | 4.45 | 4.38 | 4.87 | 5690% | 5660% | 3480% | 
6 | CCCCCCCCCCCCCCCCC(=O)N1CCC(C2CCN(C)CC2)CC1 | 4.64 | 4.63 | 4.67 | 232% | 181% | 472% | 
7 | CCCCCCCCCCCCNC(=O)C(N)CCCCN (stereo not given) | 4.32 | 4.36 | 4.54 | 900% | 1030% | 2510% | 
8 | CCCCCCCCCCCCCCC[N+]1(C)CCC(C2CCNCC2)CC1 (stereo not given) | 4.83 | 4.80 | 5.00 | 1580% | 1630% | 2090% | 
9 | CCCCCCCCCCCCCCCN1CCC(CCC2CCNCC2)CC1 | 3.35 | 2.09 | 4.98 | 2460% | 2400% | 5010% | 
10 | CCCCCCCCCCCCC(=O)N1CCC(C2CCN(C)CC2)CC1 |  |  |  | 84% | 75% | 126% | 
11 | CCCCCCCCCCCCCCC(=O)N1CCC(CCC2CCN(C)CC2)CC1 | 4.70 | 5.21 | 4.90 | 577% | 815% | 742% | 
12 | CCCCCCCCCCCCCCCN1CCC(CCC2CCN(C)CC2)CC1 |  |  |  | 86% | 102% | 132% | 
13 | CCCCCCCCCCCCCCCNCC1CCN(CCN)CC1 | 4.75 | 4.64 | 4.61 | 825% | 815% | 942% | 
14 | CCCCCCCCCCCCCCCCCN1CCC(C2CCN(C)CC2)CC1 |  |  |  | 81% | 97% | 99% | 

Other lines, results leading:

Row | pEC50 [1] | pEC50 [2] | pEC50 [3] | Stimulation [4] | Stimulation [5] | Stimulation [6] | Stimulation [7] | SMILES
15 | 4.74 | 4.72 | 4.77 | 2630% | 2720% | 3350% |  | CCCCCCCCCCCCCCCNC(=O)C1CCN(CCN)CC1
16 | 4.30 | 4.46 | 4.64 | 1270% | 1290% | 1370% |  | CCCCCCCCCCCCCCC(=O)NC1CCNCC1
17 | 4.41 | 4.60 | 4.63 | 2320% | 3690% | 4640% |  | CCCCCCCCCCCCCCC(=O)NN1CCNCC1
18 | 4.59 | 4.60 | 4.59 | 1050% | 1070% | 1280% |  | CCCCCCCCCCCCCCC(=O)N1CCC(N)CC1
19 | 4.75 | 4.92 | 4.74 | 950% | 1180% | 1500% |  | CCCCCCCCCCCCC(=O)N1CCC(C2CCNCC2)CC1
20 | 4.93 | 4.95 | 4.88 | 3370% | 3440% | 3830% |  | CCCCCCCCCCCCCCCNC1CCNCC1
21 | 5.22 | 4.75 | 4.46 | 392% | 265% | 531% |  | CCCCCCCCCCCCCCC(=O)N1CCC(C2CCN(C)CC2)CC1
22 | 4.72 | 4.73 | 5.21 | 1510% | 1640% | 1810% |  | CCCCCCCCCCCCCCCN1CCC(C2CCNCC2)CC1
23 | 4.60 | 4.61 | 4.65 | 612% | 424% | 920% |  | CCCCCCCCCCCCCCCCC(=O)N1CCC(C2CCNCC2)CC1
24 | 4.80 | 4.72 | 5.21 | 5060% |  | 5580% | 5720% | CCCCCCCCCCCCCCCNN1CCNCC1
25 | 4.97 | 4.94 | 4.91 | 2460% | 1930% | 4160% |  | CCCCCCCCCCCCCCCNCC1CCNCC1
26 | 4.49 | 4.84 | 4.87 | 1540% | 2280% | 3040% |  | CCCCCCCCCCCCCCCN1CCC(NC2CCNCC2)CC1
27 | 4.44 | 4.73 | 4.59 | 1480% | 2000% | 2350% |  | CCCCCCCCCCCCCNC1CCNCC1
28 | 5.18 | 5.20 | 5.21 | 845% | 1090% | 724% |  | CCCCCCCCCCCCCCC(=O)N1CCC(CCC2CCNCC2)CC1
29 | 5.19 | 5.23 | 5.09 | 973% | 986% | 2270% |  | CCCCCCCCCCCCCCCNC(=O)C1CCNCC1
30 | 4.66 | 4.56 | 4.64 | 3350% | 3780% | 6890% |  | CCCCCCCCCCCCCCCN1CCC(N)CC1
31 | 4.54 | 4.61 | 3.43 | 173% | 211% | 194% |  | CCCCCCCCCCCCCCC(=O)N1CCN(N)CC1
32 | 5.07 | 5.03 | 5.25 | 1540% | 1560% | 2390% |  | CCCCCCCCCCCCCCC(=O)N1CCC(C2CCNCC2)CC1
33 | 5.19 | 5.19 | 5.43 | 2330% | 2820% | 2870% |  | CCCCCCCCCCCCCCCN1CCN(N)CC1
34 | 4.68 | 4.67 | 4.57 | 755% | 406% | 913% |  | CCCCCCCCCCCCCN1CCC(C2CCNCC2)CC1
